Published values pooled from the literature.
Protocols differ between the studies behind these lines.

CC(C)N(c1ccc(Cl)c(F)c1)c1ccc(NC(=O)CN(C)c2ccccc2N2CCCC2=O)cn1
solubility (PBS; pH 7.4): 9.6 µM

Oc1ccc(/C=C/c2cc(O)cc(O)c2)cc1
solubility (HPLC; aqueous buffer; 24 h, pH 6.8): 79.5 µg/mL

CC(C)(C(=O)O)[C@H](NC(=O)Cc1cccc(I)c1)c1ccc2oc(=O)[nH]c2c1
solubility (aqueous buffer; pH 6.8): > 700 µM

CCOC(=O)C1=C(CN2CCOCC2)NC(c2nccs2)=NC1c1ccc(F)cc1Br (centres unmarked)
solubility (HPLC; aqueous buffer; pH 7): < 1 µg/mL

O=C(O)c1cc(-c2ccc(-n3ccnn3)cc2)cc(-n2cc(-c3ccc(C(F)(F)F)cc3)nn2)c1
solubility (aqueous buffer; pH 7.4): 7.6 µg/mL

CNS(=O)(=O)c1ccc(Nc2ncc(C(F)(F)F)c(N3CCC(C)(O)CC3)n2)c(C)c1
solubility (FaSSIF; 2 h): 26 µM

O=C(O)c1cc(-c2ccc(-n3ccnn3)cc2)c2ccc(-c3ccc(C(F)(F)F)cc3)cc2c1
solubility (aqueous buffer; pH 4): 0.19 µg/mL

O=c1c2c(F)cc(Cl)cc2[nH]c2cccc(Oc3ccc(OC(F)(F)F)cc3)c12
solubility (absorbance; aqueous buffer; 90 min, pH 7.4): 32.3 µM

Cc1cc(-c2ccnc3[nH]cc(F)c23)cc(F)c1[C@@]1(O)[C@H](C)CN(C2CCS(=O)(=O)CC2)C[C@@H]1C
solubility (aqueous buffer): > 50 µg/mL

CCCN1C(=O)COc2ccc(S(=O)(=O)Nc3cc(OC)ccc3OC)cc21
solubility (PBS; 8 h, pH 7.4): 100 µM

CCN(CC)CCOc1ccc2c(=O)c3c([nH]c2c1)CCCC3
solubility (absorbance; aqueous buffer; 90 min, pH 7.4): > 500 µM

Cc1ncsc1-c1ccc(CNC(=O)[C@@H]2C[C@@H](O)CN2C(=O)[C@@H](NC(=O)COCCOCCOCCNC(=O)C[C@@H]2N=C(c3ccc(Cl)cc3)c3c(sc(C)c3C)-n3c(C)nnc32)C(C)(C)C)cc1
solubility (HPLC; water; pH 6.9): 45 µg/mL

OCc1ccc(-c2nn(Cc3ccccc3)c3ccccc23)o1
solubility (aqueous buffer; 6 h, pH 7.4): 3 µg/mL

Cc1ccc(N(C)c2ccc(NC(=O)CN(C)c3ccccc3N3CCCC3=O)cc2)cc1
solubility (PBS; pH 7.4): 7.2 µM

Cn1cc(-c2ccc3c(Cl)cn(CC(=O)Nc4ccccc4Cl)c3c2)cn1
solubility (PBS; pH 7.4): < 2.7 µM

Cc1ccc(N(C)c2ccc(NC(=O)CN(C)c3cc(F)ccc3N3CCCC3=O)cc2)cc1
solubility (PBS; pH 7.4): 6.3 µM

Cn1cc(Nc2ncnc3ccc(-c4cccc(N5CCOCC5)c4)cc23)cn1
solubility (aqueous buffer; pH 7.4, 25 °C): 1.5 µM

Cc1ccc(N(C)c2ccc(NC(=O)CN(C)c3cccnc3N3CCCC3=O)cc2)cc1
solubility (PBS; pH 7.4): 16 µM

CNS(=O)(=O)c1ccc(Nc2ncc(C(F)(F)F)c([C@H]3CC[C@](C)(O)CC3)n2)c(C)c1
solubility (PBS; 2 h, pH 7.4): 0.4 µM

CN1CCN(c2cccc(-c3ccc4ncnc(Nc5ccc(Cl)c(Cl)c5)c4c3)c2)CC1
solubility (aqueous buffer; pH 7.4, 25 °C): < 1.7 µM

NCc1ccc(-c2nn(Cc3ccncc3)c3ccccc23)o1
solubility (aqueous buffer; 6 h, pH 7.4): > 30 µg/mL

CNS(=O)(=O)c1ccc(Nc2ncc(C(F)(F)F)c(N3CCC[C@](C)(O)C3)n2)c(C)c1
solubility (PBS; 2 h, pH 7.4): 37 µM

CC(C)(C)OC(=O)N1CCC(Oc2ccc3c(=O)c4c(F)cc(Cl)cc4[nH]c3c2)C1 (centres unmarked)
solubility (absorbance; aqueous buffer; 90 min, pH 7.4): < 3.12 µM

Cc1ccc(Nc2cnnc3ccc(-c4ccc(N5CCN(C)CC5)cc4)cc23)cn1
solubility (aqueous buffer; pH 7.4, 25 °C): 60 µM

OCc1ccc(-c2nn(Cc3cccnc3)c3ccccc23)o1
solubility (aqueous buffer; 6 h, pH 7.4): > 45 µg/mL

c1cc(-c2ccc3ncnc(Nc4ncco4)c3c2)nc(N2CCOCC2)n1
solubility (aqueous buffer; pH 7.4, 25 °C): 3 µM

O=C(Nc1ccc(OC(F)(F)F)cc1)N[C@H]1CC[C@H](Oc2ccc(C(=O)O)cc2)CC1
solubility (simulated gastric fluid; 10 min, pH 1, 37 °C, acidic): 0.0002 µg/mL

COc1cnccc1Cn1nc(-c2ccc(CO)o2)c2ccccc21
solubility (aqueous buffer; 6 h, pH 7.4): > 33 µg/mL

CC(C)(C)OC(=O)N1CCC(Oc2ccc3c(=O)c4c(Cl)cc(F)cc4[nH]c3c2)CC1
solubility (absorbance; aqueous buffer; 90 min, pH 7.4): < 3.12 µM

c1cc(-c2ccc3ncnc(Nc4ncco4)c3c2)nc(N2C[C@H]3C[C@@H]2CO3)n1
solubility (aqueous buffer; pH 7.4, 25 °C): 48 µM

CC1(CNc2nc(-c3cccs3)nc(Cl)c2-c2c(F)cc(N)cc2F)COC1
solubility (mass spectrometry; PBS; pH 7.4): 46 µM

CN1CCN(c2ccc(-c3ccc4nncc(Nc5ccc(OC(F)(F)F)cc5)c4c3)cc2)CC1
solubility (aqueous buffer; pH 7.4, 25 °C): 2.5 µM

c1cc(-c2ccc3ncnc(NC4CCOCC4)c3c2)cc(N2CCOCC2)c1
solubility (aqueous buffer; pH 7.4, 25 °C): 202 µM

Cc1ccc(Oc2ccc(NC(=O)CNc3ccccc3N3CCCC3=O)cc2)cc1
solubility (PBS; pH 7.4): 9.1 µM

Cc1ccccc1CN1C(=O)C2=C(CCN(Cc3ccccc3)C2)N2CCN=C12
solubility (shake flask; aqueous buffer; pH 4): 92100 µg/mL

O=c1c2ccc(Oc3ccc(OC(F)(F)F)cc3)cc2[nH]c2cc(F)c(Cl)cc12
solubility (absorbance; aqueous buffer; 90 min, pH 7.4): < 3.12 µM

Clc1cccc(Nc2ncnc3ccc(-c4cccc(N5CCOCC5)c4)cc23)c1
solubility (aqueous buffer; pH 7.4, 25 °C): 12 µM

O=C(O)Cc1ccccc1Nc1c(Cl)cccc1Cl
solubility (FaSSIF): 324 µM

C[C@@H]1CN(c2cccc(-c3ccc4ncnc(Nc5ncco5)c4c3)c2)C[C@H](C)O1
solubility (aqueous buffer; pH 7.4, 25 °C): 11 µM

CCOC(=O)C1=C(CN2CCC[C@@H]2C(=O)Nc2ccc(B(O)O)cc2)NC(c2nccs2)=N[C@H]1c1ccc(F)cc1Br
solubility (HPLC; aqueous buffer; pH 7): 2.57 µg/mL

COc1cc(Cn2nc(-c3ccc(CO)o3)c3ccccc32)ccn1
solubility (aqueous buffer; 6 h, pH 7.4): > 33 µg/mL

c1ccc(Oc2ccc(Nc3c4c(nc5ccccc35)CCC4)cc2)cc1
solubility (simulated gastric fluid; 30 min, pH 2, acidic): 25 to 50 µg/mL

Clc1ccc(Nc2ncnc3ccc(-c4cccc(N5CCOCC5)c4)cc23)cc1
solubility (aqueous buffer; pH 7.4, 25 °C): < 0.4 µM

OCc1ccc(-c2nn(Cc3ccccn3)c3ccccc23)o1
solubility (aqueous buffer; 6 h, pH 7.4): > 45 µg/mL
